According to ChEMBL document CHEMBL1142010, “Synthesis and in vitro antitrypanosomal activity of novel Nifurtimox analogues” (2005):

Key:
Assay type in all cases: functional
Trypanosoma cruzi [1] = experiment: Percent of growth inhibition of Trypanosoma cruzi (Y strain) epimastigote forms at compound concentration of 10 mg/mL after incubation for 24 hr; design: inhibition: dose or concentration left out as unconfirmed
Trypanosoma cruzi [2] = experiment: Percent of growth inhibition of Trypanosoma cruzi (Y strain) epimastigote forms at compound concentration of 1 mg/mL after incubation for 24 hr
Summary of the method: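 Y-strain epimastigotes were grown at 28 °C in LIT medium with 10% heat-inactivated (56°, 30 min) fetal calf serum. Log-phase parasites, started at 2 × 10⁶/mL, were exposed to compound in DMSO (1% final). Growth and viability were read every 24 h by inverted microscopy, absorbance at 580 nm and Neubauer counts, in triplicate. Growth inhibition % is the mean of three experiments.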

Trypanosoma cruzi [3] = experiment: Percent of growth inhibition of Trypanosoma cruzi (Y strain) epimastigote forms at compound concentration of 1 mg/mL after incubation for 48 hr; design: inhibition: dose or concentration left out as unconfirmed
Trypanosoma cruzi [4] = experiment: Percent of growth inhibition of Trypanosoma cruzi (Y strain) epimastigote forms at compound concentration of 100 mg/mL after incubation for 24 hr; design: inhibition: dose or concentration left out as unconfirmed
Trypanosoma cruzi [5] = experiment: Percent of growth inhibition of Trypanosoma cruzi (Y strain) epimastigote forms at compound concentration of 10 mg/mL after incubation for 98 hr; design: inhibition: dose or concentration left out as unconfirmed
Trypanosoma cruzi [6] = experiment: Percent of growth inhibition of Trypanosoma cruzi (Y strain) epimastigote forms at compound concentration of 1 mg/mL after incubation for 72 hr; design: inhibition: dose or concentration left out as unconfirmed
Trypanosoma cruzi [7] = experiment: Percent of growth inhibition of Trypanosoma cruzi (Y strain) epimastigote forms at compound concentration of 10 mg/mL after incubation for 48 hr; design: inhibition: dose or concentration left out as unconfirmed
Trypanosoma cruzi [8] = experiment: Percent of growth inhibition of Trypanosoma cruzi (Y strain) epimastigote forms at compound concentration of 10 mg/mL after incubation for 72 hr; design: inhibition: dose or concentration left out as unconfirmed

Compound	inhibition (Trypanosoma cruzi [1]) [%]	inhibition at 1000 µg/mL (Trypanosoma cruzi [2]) [%]	inhibition (Trypanosoma cruzi [3]) [%]	inhibition (Trypanosoma cruzi [4]) [%]	inhibition (Trypanosoma cruzi [5]) [%]	inhibition (Trypanosoma cruzi [6]) [%]	inhibition (Trypanosoma cruzi [7]) [%]	inhibition (Trypanosoma cruzi [8]) [%]	inhibition at 10000 µg/mL (Trypanosoma cruzi [1]) [%]	inhibition at 1000 µg/mL (Trypanosoma cruzi [3]) [%]	inhibition at 100000 µg/mL (Trypanosoma cruzi [4]) [%]	inhibition at 10000 µg/mL (Trypanosoma cruzi [5]) [%]	inhibition at 1000 µg/mL (Trypanosoma cruzi [6]) [%]	inhibition at 10000 µg/mL (Trypanosoma cruzi [7]) [%]	inhibition at 10000 µg/mL (Trypanosoma cruzi [8]) [%]
O=C(/C=C/c1cccs1)NCc1ccccc1	17.4	17.4	15	39.1	13.2	10.7	22.5	19.6							
O=C(/C=C/c1ccc([N+](=O)[O-])o1)Nc1nc2c(Cl)cccc2s1	21.7	26.1	22.5	100	50	23.2	42.5	50							
O=C(/C=C/c1ccc([N+](=O)[O-])o1)NCc1ccccc1	100	47.8	65	100	100	71.4	100	100							
CC(C)CNC(=O)/C=C/c1ccc([N+](=O)[O-])o1	100	47.8	65	100	100	69.6	100	100							
O=C(/C=C/c1ccc([N+](=O)[O-])o1)NCc1ccc2c(c1)OCO2	100	52.2	67.5	100	100	71.4	100	100							
O=C(/C=C/c1ccc([N+](=O)[O-])o1)NCc1ccc(Cl)cc1	100	39.1	60	100		67.8	100	100							
O=C(/C=C/c1ccc([N+](=O)[O-])s1)NCc1ccccc1	30.4	26.1		100	55.9	25	47.5	53.6							
O=C(/C=C/c1ccco1)NCc1ccccc1	21.7	8.7	5	39.1	19.1	5.36	32.5	28.6							
C[S+](C)[O-] [DIMETHYL SULFOXIDE]	0	0	0	0	0	0	0	0							
CC1CS(=O)(=O)CCN1/N=C/c1ccc([N+](=O)[O-])o1 (stereo not drawn) [NIFURTIMOX]		17.4							100	20	100	100	19.6	100	100
